We go through twelve compounds from ChEMBL document CHEMBL2057089, “Design and synthesis of novel p38α MAP kinase inhibitors: discovery of pyrazole-benzyl ureas bearing 2-molpholinopyrimidine moiety” (Bioorg Med Chem Lett, 2012).

In series [1] the target is Mitogen-activated protein kinase 14 (Homo sapiens, UniProt Q16539). The series can be described thus: Inhibition of human recombinant P38alpha-mediated ATF2 phosphorylation after 1 hr.
Series [2] has as its system Mus musculus. Kind of series: Antiinflammatory activity in BALB/c mouse model of endotoxic shock assessed as inhibition of LPS-induced TNFalpha production at 50 mg/kg, po administered 30 mins before LPS challenge measured after 60 mins by ELISA. The class given is functional. The procedure, abridged:
(§1)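 Male BALB/c mice, 8 weeks old, were dosed orally at 10 mL/kg. Controls received vehicle (27% hydroxypropyl-β-cyclodextrin, 10 mL/kg). LPS (1 mg/kg) was injected i.p. 30 min after dosing. Blood was taken 60 min after LPS, and serum was separated for TNF-α measurement.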
On the technique in general: In an ELISA, binding on a coated surface is turned into a signal by an enzyme label.

Series [3] is described as follows: Antiinflammatory activity in human whole blood cells assessed as inhibition of LPS-induced TNFalpha production after 4 hrs by time-resolved fluorescence assay. The series is classed as functional, cell-based. The procedure, abridged:
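Freshly drawn heparinized human whole blood was given compound diluted in human serum AB and preincubated 1 h at 37 °C. It was then stimulated with LPS (200 ng/mL, E. coli O111:B4) for 4 h at 37 °C. Supernatant TNF-α was read by homogeneous time-resolved fluorescence.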

Series [4] relates to Mus musculus. Kind of series: Hepatotoxicity in Crlj:CD1(ICR) mouse assessed as change in plasma AST level at 2000 mg/kg, po administered for 5 consecutive days measured 24 hrs post final dosing (reference value: 45 +/- 11 U/L). Details: dose 2000 mg/kg, route oral. The class given is toxicity, organism-based. The settings on record: in vivo.
Series [5] has as its system Mus musculus. Kind of series: Hepatotoxicity in Crlj:CD1(ICR) mouse assessed as change in plasma AST level at 1000 mg/kg, po administered for 5 consecutive days measured 24 hrs post final dosing (reference value: 45 +/- 11 U/L). More on the design: dose 1000 mg/kg, route oral. The following applies: in vivo. The class given is toxicity, organism-based.
Series [6] relates to Mus musculus. The series can be described thus: Hepatotoxicity in Crlj:CD1(ICR) mouse assessed as change in plasma AST level at 500 mg/kg, po administered for 5 consecutive days measured 24 hrs post final dosing (reference value: 45 +/- 11 U/L). More on the design: dose 500 mg/kg, route oral. The following applies: in vivo. The class given is toxicity, organism-based.
The subject of series [7] is Mus musculus. Kind of series: Hepatotoxicity in Crlj:CD1(ICR) mouse assessed as change in plasma ALT level at 2000 mg/kg, po administered for 5 consecutive days measured 24 hrs post final dosing (reference value: 24 +/- 4 U/L). The series is classed as toxicity, organism-based. Details: dose 2000 mg/kg, route oral. The following applies: in vivo.
Series [8] relates to Mus musculus. The series can be described thus: Hepatotoxicity in Crlj:CD1(ICR) mouse assessed as change in plasma ALT level at 1000 mg/kg, po administered for 5 consecutive days measured 24 hrs post final dosing (reference value: 24 +/- 4 U/L). The class given is toxicity, organism-based. Details: dose 1000 mg/kg, route oral. The settings on record: in vivo.
Series [9] has as its system Mus musculus. The series can be described thus: Hepatotoxicity in Crlj:CD1(ICR) mouse assessed as change in plasma ALT level at 500 mg/kg, po administered for 5 consecutive days measured 24 hrs post final dosing (reference value: 24 +/- 4 U/L). The class given is toxicity, organism-based. The settings on record: in vivo. More on the design: dose 500 mg/kg, route oral.

The subject of series [10] is Mus musculus. Kind of series: Antiinflammatory activity in po dosed BALB/c mouse model of endotoxic shock assessed as inhibition of LPS-induced TNFalpha production administered 30 mins before LPS challenge measured after 60 mins by ELISA.
Series [11] deals with Mus musculus. The series can be described thus: Antiinflammatory activity in BALB/c mouse model of endotoxic shock assessed as inhibition of LPS-induced TNFalpha production at 100 mg/kg, po administered 30 mins before LPS challenge measured after 60 mins by ELISA. The class given is functional. The essentials:
as §1

Series [12] has as its system Mus musculus. The series can be described thus: Hepatotoxicity in Crlj:CD1(ICR) mouse assessed as change in plasma direct bilirubin level at 500 to 1000 mg/kg, po administered for 5 consecutive days measured 24 hrs post final dosing. The following applies: in vivo. Details: dose 500-1000 mg/kg, route oral. The series is classed as toxicity, organism-based.
Series [13] has as its system Mus musculus. The series can be described thus: Hepatotoxicity in Crlj:CD1(ICR) mouse assessed as change in plasma total bilirubin level at 500 to 1000 mg/kg, po administered for 5 consecutive days measured 24 hrs post final dosing. The series is classed as toxicity, organism-based. More on the design: dose 500-1000 mg/kg, route oral. The settings on record: in vivo.

Series [14] has as its system Mus musculus. The series can be described thus: Hepatotoxicity in Crlj:CD1(ICR) mouse assessed as change in plasma AST level at 500 to 1000 mg/kg, po administered for 5 consecutive days measured 24 hrs post final dosing. The class given is toxicity, organism-based. Details: dose 500-1000 mg/kg, route oral. The following applies: in vivo.

Structures are written as SMILES.

By IC50 is commonly meant the concentration at which inhibition is half-maximal. A word on the inhibition in vivo: it is the relative decrease from the control value, in per cent. What is called ED50 is the dose at which the effect has come halfway, by size or by number of responders.

Mitogen-activated protein kinase 14, sequence (Q16539 whole entry): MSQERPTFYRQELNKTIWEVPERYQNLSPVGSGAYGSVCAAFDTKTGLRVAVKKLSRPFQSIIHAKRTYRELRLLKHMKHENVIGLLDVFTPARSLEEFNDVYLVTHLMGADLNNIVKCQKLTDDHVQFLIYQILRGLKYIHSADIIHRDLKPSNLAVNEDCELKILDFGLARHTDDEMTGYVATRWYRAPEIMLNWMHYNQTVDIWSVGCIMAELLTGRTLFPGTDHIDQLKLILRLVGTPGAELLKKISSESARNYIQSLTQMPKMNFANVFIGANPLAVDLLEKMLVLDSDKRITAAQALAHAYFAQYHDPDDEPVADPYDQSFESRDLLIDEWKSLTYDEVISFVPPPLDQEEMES

Consider `Cc1ccc(-n2nc(C(C)(C)C)cc2NC(=O)NCc2ccccc2O)cc1`, for which the IC50 in [1] was 1500 nM.

Take `Cc1ccc(-n2nc(C(C)(C)C)cc2NC(=O)NCc2ccccc2Oc2ccnc(N3CCOCC3)n2)cc1`: the inhibition in vivo at 50 mg/kg in the series with Mus musculus [2] was 65%. Besides, the half-maximal inhibitory concentration (IC50) was determined as 720 nM in [3] and 12 nM in series [1].

Turning to `Cc1ccc(-n2nc(C(C)(C)C)cc2NC(=O)NCc2ccccc2Oc2ccnc(N3CCCCC3)n2)cc1`, the IC50 in series [1] worked out at 13 nM.

With `Cc1ccc(-n2nc(C(C)(C)C)cc2NC(=O)NCc2ccccc2Oc2ccnc(Cl)n2)cc1`, the IC50 in [1] was 20 nM.

For `Cc1ccc(-n2nc(C(C)(C)C)cc2NC(=O)NCc2cc(F)ccc2Oc2ccnc(N3CCOCC3)n2)cc1`, the Activity stood at 46 U/L in the series with Mus musculus [4]; 47 U/L in the series with Mus musculus [5]; 42 U/L in the series on Mus musculus [6]; 28 U/L in the series on Mus musculus [7]; 32 U/L with Mus musculus [8]; 26 U/L in the series on Mus musculus [9]. Moreover, in the series on Mus musculus [10], the 50% effective dose (ED50) was found to be 16 mg/kg. The inhibition in vivo at 50 mg/kg with Mus musculus [2] came out at 84%. The IC50 turned out to be 230 nM in series [3] and 4 nM in series [1].

Consider `Cc1ccc(-n2nc(C(C)(C)C)cc2NC(=O)NCc2cc(Cl)ccc2Oc2ccnc(N3CCOCC3)n2)cc1`, for which the inhibition in vivo at 100 mg/kg in the series with Mus musculus [11] came out at 81%. Moreover, the half-maximal inhibitory concentration (IC50) in series [3] was found to be 190 nM; in series [1], 5 nM.

With `Cc1ccc(-n2nc(C(C)(C)C)cc2NC(=O)NCc2cc(C)ccc2Oc2ccnc(N3CCOCC3)n2)cc1`, the IC50 in [3] amounted to 970 nM; in [1], 13 nM.

For `Cc1ccc(-n2nc(C(C)(C)C)cc2NC(=O)NCc2cc(C(F)(F)F)ccc2Oc2ccnc(N3CCOCC3)n2)cc1`, the IC50 in series [3] is above 10000 nM; in series [1] it was 35 nM.

For `Cc1ccc(-n2nc(C(C)(C)C)cc2NC(=O)NCc2cc(F)cc(F)c2Oc2ccnc(N3CCOCC3)n2)cc1`, the IC50 in [3] was 48 nM; in series [1] it was 3 nM.

As for `Cc1ccc(-n2nc(C(C)(C)C)cc2NC(=O)NCc2cc(F)cc(Cl)c2Oc2ccnc(N3CCOCC3)n2)cc1`, the 50% inhibitory concentration (IC50) in [3] is 110 nM; in series [1], 11 nM.

With `Cc1ccc(-n2nc(C(C)(C)C)cc2NC(=O)NCc2cc(F)cc(C)c2Oc2ccnc(N3CCOCC3)n2)cc1`, the IC50 in [1] turned out to be 14 nM.

`Cc1ccc(-n2nc(C(C)(C)C)cc2NC(=O)Nc2ccc(OCCN3CCOCC3)c3ccccc23)cc1` [DORAMAPIMOD]: the Activity entry in the series with Mus musculus [12], in the series with Mus musculus [13] and in the series on Mus musculus [14] was “Toxic” each time. The inhibition in vivo at 50 mg/kg in the series on Mus musculus [2] was 82%. Also, the IC50 in series [3] came out at 600 nM.
